Results reported in ChEMBL document CHEMBL1154246, “Spirobisnaphthalene analogues from the endophytic fungus Preussia sp” (J Nat Prod, 2009).
pIC50: −log10 of the molar value. Converted amounts (≈) assume the structure as drawn. The source made the active and inactive calls.

Columns and labels:
Staphylococcus aureus [1] = assay: Antibacterial activity against Staphylococcus aureus CMCC B26003 at 10 ug/disk after 24 hrs by paper disk method; assay type: functional; details: CMCC B26003, 24 h, read-out: IZ
In short: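 Paper-disk diffusion against S. aureus at 10 µg/disk on MH agar, inoculum 10^6 cfu/mL from MHB broth, 6 mm disks, 37 °C for 24 h. Inhibition zone diameter recorded in mm, n = 3.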

[2] = Cytotoxicity against human Bel7404 cells by MTT assay; assay type: functional, cell-based, BEL-7404; details: for pIC50: Homo sapiens, BEL-7404, read-out: IC50; for IC50: bel-7404
In short: (§1)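 MTT viability read-out in human cancer lines: A2780 ovarian, BEL-7404 liver, A-549, BGC-823 and HCT-8. IC50 derived from the concentration–response data.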

BGC-823 = assay: Cytotoxicity against human BGC823 cells by MTT assay; assay type: functional, cell-based; details: for pIC50: Homo sapiens, BGC-823, read-out: IC50; for IC50: bgc-823; in short: as §1
HCT-8 = assay: Cytotoxicity against human HCT8 cells by MTT assay; assay type: functional, cell-based; details: for pIC50: Homo sapiens, HCT-8, read-out: IC50; for IC50: hct-8; in short: as §1
Candida albicans [3] = assay: Antifungal activity against Candida albicans ATCC 10231 at 50 ug/disk after 48 hrs by paper disk method; assay type: functional, organism-based
In short: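 C. albicans grown in SDB broth, final 10^5 cfu/mL. Compound applied to 6 mm paper disks at 50 µg/disk on SD agar and incubated at 25 °C for 48 h. Zone of inhibition measured in mm.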

A549 = assay: Cytotoxicity against human A549 cells by MTT assay; assay type: functional, cell-based; details: for IC50: a549; in short: as §1
Staphylococcus aureus [4] = assay: Antibacterial activity against Staphylococcus aureus CMCC B26003 after 24 hrs by agar dilution method; assay type: functional
In short: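 S. aureus prepared from broth culture in MHB, final inoculum 10^6 cfu/mL. Agar dilution following NCCLS 2002 criteria, with 11 concentrations from 800 down to 0.78 µM (twofold steps).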

A2780 = assay: Cytotoxicity against human A2780 cells by MTT assay; assay type: functional, cell-based; details: for IC50: a2780; in short: as §1
Staphylococcus aureus [5] = assay: Antibacterial activity against Staphylococcus aureus CMCC B26003 at 5 ug/disk after 24 hrs by paper disk method; assay type: functional
In short: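 S. aureus grown in MHB broth, final 10^6 cfu/mL. Compound loaded onto 6 mm paper disks at 5 µg/disk and placed on MH agar, 37 °C for 24 h. Inhibition zone diameter measured in mm, n = 3.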

Candida albicans [6] = assay: Antifungal activity against Candida albicans ATCC 10231 at 25 ug/disk after 48 hrs by paper disk method; assay type: functional; details: ATCC 10231, 48 h, read-out: IZ
In short: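 C. albicans ATCC 10231 grown in SDB broth culture, adjusted to a final 10^5 cfu/mL, and spread on SD agar. Sample loaded onto 6 mm paper disks placed on the agar surface. Plates incubated at 25 °C for 48 h. Read-out is the diameter of the inhibition zone in mm.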

Work on CC1(C)S[C@@H]2[C@H](NC(=O)[C@H](N)c3ccccc3)C(=O)N2[C@H]1C(=O)O [AMPICILLIN SODIUM] yielded a zone of inhibition at 10 µg/disc (Staphylococcus aureus [1]) of 38.2 mm.

For CC(=O)O[C@H]1C(=O)[C@@]2(C)[C@H]([C@H](OC(=O)c3ccccc3)[C@]3(O)C[C@H](OC(=O)[C@H](O)[C@@H](NC(=O)c4ccccc4)c4ccccc4)C(C)=C1C3(C)C)[C@]1(OC(C)=O)CO[C@@H]1C[C@@H]2O [PACLITAXEL], the pIC50 [2] was 7.91, the pIC50 (BGC-823) was 8.48 and the pIC50 (HCT-8) was 8.44.

For O=C1C=Cc2cc3c(c4ccc(O)c1c24)C1(Oc2cccc4cccc(c24)O1)C1C(=O)C=CC31O (centres undefined) [SPIROPREUSSIONE B], the IC50 [2] was “Not Active”, the Activity (Candida albicans [3]) was “inactive” and the IC50 (A549) was “Not Active”. The IC50 (BGC-823) was “Not Active”, the MIC (Staphylococcus aureus [4]) was “inactive” and the IC50 (A2780) was “Not Active”. The IC50 (HCT-8) was “Not Active” and the “inhibition zone (IZ)” value (Staphylococcus aureus [5]) was “inactive”.

With O=C1C=CC(=O)C12C=CC1(Oc3cccc4cccc(c34)O1)C2O (centres undefined) [SPIROPREUSSIONE A] the pIC50 [2] was 5.52, the Activity (Candida albicans [3]) was “inactive” and the pIC50 (A549; Homo sapiens, A549, read-out: IC50) was under 5.00. It also gave a pIC50 (BGC-823) of under 5.00, an MIC (Staphylococcus aureus [4]; CMCC B26003, 24 h) of 25 µM (≈ 8.01 µg/mL) and a pIC50 (A2780; Homo sapiens, A2780, read-out: IC50) of 5.62. For the same compound, the pIC50 (HCT-8) was under 5.00 and the zone of inhibition at 5 µg/disc (Staphylococcus aureus [5]; CMCC B26003, 24 h, read-out: IZ) was 16.4 mm.

With Oc1ccc2c(c1)C1(Oc3cccc4cccc(c34)O1)[C@@H]1O[C@@H]1[C@@H]2O [SPIROPREUSSOMERIN A] the IC50 [2] was “Not Active”, the Activity (Candida albicans [3]) was “inactive” and the IC50 (A549) was “Not Active”. The IC50 (BGC-823) was “Not Active”, the MIC (Staphylococcus aureus [4]) was “inactive” and the IC50 (A2780) was “Not Active”. For the same compound, the IC50 (HCT-8) was “Not Active” and the “inhibition zone (IZ)” value (Staphylococcus aureus [5]) was “inactive”.

OC(Cn1cncn1)(Cn1cncn1)c1ccc(F)cc1F [FLUCONAZOLE] gave a zone of inhibition at 25 µg/disc (Candida albicans [6]) of 31.3 mm.
